Source: paper PMC3889518 (European Journal of Clinical Pharmacology, 2013)
“Also recorded” adds a separate entry of the source.

Experiments:
CYP3A4 [1] = target: CYP3A4 (Homo sapiens, UniProt P08684); type: in vivo; details: repeat dosing of vercirnon 500 mg BID, midazolam probe, healthy subjects
CYP2C8 [2] = target: T1, CYP2C8 (Homo sapiens, UniProt P10632); type: in vivo; details: repeat dosing of vercirnon 500 mg BID, pioglitazone probe, healthy subjects
T1 sequence (P10632 1-490): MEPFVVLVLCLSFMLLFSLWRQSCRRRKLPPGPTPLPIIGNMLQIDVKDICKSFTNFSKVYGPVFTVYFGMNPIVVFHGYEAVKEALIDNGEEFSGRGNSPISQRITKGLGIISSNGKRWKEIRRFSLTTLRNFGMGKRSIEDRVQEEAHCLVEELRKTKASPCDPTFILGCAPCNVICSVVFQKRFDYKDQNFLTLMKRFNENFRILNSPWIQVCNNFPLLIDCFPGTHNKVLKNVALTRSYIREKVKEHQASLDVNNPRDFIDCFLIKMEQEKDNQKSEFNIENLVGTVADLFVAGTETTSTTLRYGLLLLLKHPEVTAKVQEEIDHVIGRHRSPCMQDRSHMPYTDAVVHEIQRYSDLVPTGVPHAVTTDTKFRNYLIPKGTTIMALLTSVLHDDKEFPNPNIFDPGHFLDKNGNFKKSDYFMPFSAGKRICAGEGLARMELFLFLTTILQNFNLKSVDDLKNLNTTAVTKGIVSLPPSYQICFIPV

CYP2C19 = CYP2C19 (Homo sapiens, UniProt P33261); type: in vivo; details: repeat dosing of vercirnon 500 mg BID, omeprazole probe, healthy subjects
BCRP and OATP1B1 = type: in vivo, human; details: repeat dosing of vercirnon 500 mg BID, rosuvastatin probe, healthy subjects
Summary of the method: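 Open-label, single-sequence study in 24 healthy adults aged 18–55. Rosuvastatin 10 mg oral tablet was given alone on day 4 and again on day 14 with vercirnon 500 mg BID after meals (days 5–14). Dosing was 30 min after breakfast with 240 mL water. Serial plasma samples were taken over 48 h. Non-compartmental AUC0–∞ was loge-transformed and analysed in a mixed-effects model (treatment fixed, subject random), giving a geometric LS mean ratio with 90% CI.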

[3] = type: in vivo, human; details: day 10 compared with day 5, vercirnon 500 mg BID
Summary of the method: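 Vercirnon 500 mg BID, taken after meals, starting study day 5. Six volunteers had serial plasma sampling over 24 h on days 5 and 10 for vercirnon and two metabolites. Non-compartmental AUC0–τ, Cmax and tmax were determined. Accumulation ratio for AUC0–τ and Cmax compared day 10 with day 5. Metabolite:parent AUC0–τ ratios were molar. Steady state was tested on day 6–11 troughs from all 24 subjects by the 90% CI of the regression slope.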

[4] = Safety and tolerability in healthy subjects; type: in vivo, human
[5] = oral administration 250 to 1,000 mg; cited from earlier work
[6] = ref ChemoCentryx, data on file; cited from earlier work
[7] = system: human p-glycoprotein transporter protein; details: ref ChemoCentryx, data on file; cited from earlier work
[8] = ref ChemoCentryx, data on file; cited from earlier work; remark: listed apart in the source
[9] = multiple oxidative and reductive pathways, including CYP3A4, CYP2C19 and CYP2B6; ref ChemoCentryx, data on file; cited from earlier work
[10] = read-out: maximum observed concentration [Cmax] range; likely therapeutic plasma concentrations; ref ChemoCentryx, data on file; cited from earlier work
[11] = system: breast cancer resistant protein (BCRP); details: ref ChemoCentryx and GlaxoSmithKline, data on file; cited from earlier work
OAT1B1 = details: ref ChemoCentryx and GlaxoSmithKline, data on file; cited from earlier work
OAT1 = details: ref ChemoCentryx and GlaxoSmithKline, data on file; cited from earlier work
OAT3 = details: ref ChemoCentryx and GlaxoSmithKline, data on file; cited from earlier work
CYP2C8 [12] = details: cited from earlier work
CYP3A4 [13] = details: co-administration with ketoconazole, strong inhibitor of CYP3A4; cited from earlier work
OATP1B1 = details: co-administration of cyclosporin, inhibitor of OATP1B1; cited from earlier work
[14] = high first-pass effect; cited from earlier work
CYP2C8 [15] = details: strong inhibitor of CYP2C8; cited from earlier work

Chain of CYP3A4 (Homo sapiens, UniProt P08684) (P08684 whole entry): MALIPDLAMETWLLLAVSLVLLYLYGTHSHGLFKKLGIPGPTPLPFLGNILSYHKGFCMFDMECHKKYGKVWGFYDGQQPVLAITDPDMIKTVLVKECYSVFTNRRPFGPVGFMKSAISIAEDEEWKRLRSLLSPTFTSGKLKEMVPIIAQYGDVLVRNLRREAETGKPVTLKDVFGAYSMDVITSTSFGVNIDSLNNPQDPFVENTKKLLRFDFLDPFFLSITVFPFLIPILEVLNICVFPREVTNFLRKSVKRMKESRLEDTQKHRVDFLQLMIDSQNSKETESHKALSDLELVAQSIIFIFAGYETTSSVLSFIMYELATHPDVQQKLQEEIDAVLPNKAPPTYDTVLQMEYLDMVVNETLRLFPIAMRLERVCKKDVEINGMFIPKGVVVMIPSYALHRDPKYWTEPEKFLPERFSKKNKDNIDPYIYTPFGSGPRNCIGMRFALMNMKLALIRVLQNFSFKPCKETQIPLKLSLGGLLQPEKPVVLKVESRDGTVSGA
Chain of CYP2C19 (P33261 whole entry): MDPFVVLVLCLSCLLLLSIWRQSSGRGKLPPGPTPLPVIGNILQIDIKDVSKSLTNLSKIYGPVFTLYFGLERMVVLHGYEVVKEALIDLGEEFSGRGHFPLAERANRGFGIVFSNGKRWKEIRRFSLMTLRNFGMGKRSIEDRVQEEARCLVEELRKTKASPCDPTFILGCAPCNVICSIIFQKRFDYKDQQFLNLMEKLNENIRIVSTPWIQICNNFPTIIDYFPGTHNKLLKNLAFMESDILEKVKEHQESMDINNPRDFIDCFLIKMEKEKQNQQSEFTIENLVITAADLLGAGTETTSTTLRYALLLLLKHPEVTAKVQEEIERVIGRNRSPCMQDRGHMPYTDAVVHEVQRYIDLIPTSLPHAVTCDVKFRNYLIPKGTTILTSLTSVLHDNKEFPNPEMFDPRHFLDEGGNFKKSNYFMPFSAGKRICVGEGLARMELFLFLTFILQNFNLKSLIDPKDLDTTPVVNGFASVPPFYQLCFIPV

## CC(C)(C)c1ccc(S(=O)(=O)Nc2ccc(Cl)cc2C(=O)c2cc[n+]([O-])cc2)cc1 [Vercirnon]
CYP3A4 [1]
  Effect on CYP3A4 enzyme activity: no clinically significant effect
CYP2C8 [2]
  Effect on CYP2C8 enzyme activity: no clinically significant effect
CYP2C19
  Effect on CYP2C19 enzyme activity: no clinically significant effect
BCRP and OATP1B1
  Effect on BCRP or OATP1B1 transporter activity: no clinically significant effect
[3]
  Average accumulation in terms of AUC0–τ: 14%
  Average accumulation in terms of Cmax: 3%
[4]; 24 healthy subjects, all treatments over 14 days, vercirnon 500 mg BID
  Tolerability: well tolerated
[5]
  time to maximum concentration (tmax): 3 to 4 h
[6]
  protein bound: > 90%
[7]
  Substrate for human p-glycoprotein transporter protein or other transport proteins: unlikely to be a substrate
[8]
  Permeability: passively permeable
[9]
  Metabolism: extensively metabolised
[10]
  Cmax: 3 to 5 µM
[11]
  Inhibition of BCRP in vitro: can inhibit
OAT1B1
  Inhibition of OAT1B1 in vitro: has the potential to inhibit; also recorded: can inhibit
OAT1
  Inhibition of OAT1 in vitro: can inhibit
OAT3
  Inhibition of OAT3 in vitro: can inhibit

## CCc1ccc(CCOc2ccc(CC3SC(=O)NC3=O)cc2)nc1 (stereo not drawn) [Pioglitazone]
CYP2C8 [12]; co-administration with gemfibrozil
  Increase of pioglitazone AUC: 3.4 fold
CYP2C8 [12]; co-administration with rifampin, inducer of CYP2C8
  Decrease of exposure (AUC) of pioglitazone: 54%
CYP3A4 [13]
  Increase of pioglitazone: 34%

## Cc1ncc2n1-c1ccc(Cl)cc1C(c1ccccc1F)=NC2 [Midazolam, reference compound]
[4]; of 24 subjects, on 19 occasions, midazolam alone or midazolam + vercirnon
  Somnolence, number of subjects reporting: 13 subjects

## CC(C)c1nc(N(C)S(C)(=O)=O)nc(-c2ccc(F)cc2)c1/C=C/[C@@H](O)C[C@@H](O)CC(=O)O [Rosuvastatin]
OATP1B1
  Increase of rosuvastatin AUC: 7 fold
[14]
  bioavailability: ~20%

## Cc1ccc(C)c(OCCCC(C)(C)C(=O)O)c1 [gemfibrozil]
CYP2C8 [15]
  Ki: 69 to 75 µM
